# What was measured:
# [1] = tested on: KG-1; assay: Induction of apoptosis in human KG1 cells at 5.0 uM […] by acridine orange staining; assay type: functional
# [2] = biological target: T1, Nuclear receptor subfamily 0 group B member 2 (Homo sapiens) (UniProt Q15466); assay: Displacement of [5,5'-3H2]AHPN from human recombinant GST-SHP at 50 uM by liquid scintillation counting relative to 3-Cl-AHPC
# T1 sequence (whole entry): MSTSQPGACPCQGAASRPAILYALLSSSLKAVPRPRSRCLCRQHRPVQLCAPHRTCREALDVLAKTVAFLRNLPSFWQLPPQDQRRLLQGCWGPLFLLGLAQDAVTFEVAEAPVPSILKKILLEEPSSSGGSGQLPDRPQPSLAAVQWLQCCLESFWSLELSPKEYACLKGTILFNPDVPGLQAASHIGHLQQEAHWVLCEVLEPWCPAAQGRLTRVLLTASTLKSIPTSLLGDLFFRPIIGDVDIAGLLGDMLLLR
# Method in brief: (§1)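 Recombinant GST–human SHP was bound to glutathione–Sepharose beads and incubated 2 h with 5 nM [5,5′-3H2]AHPN with or without competitor (1.0, 5.0 or 50 μM). Beads were washed twice and counted. Displacement was expressed relative to 50 μM 3-Cl-AHPC set as 100%.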
# [3] = biological target: T2, Tyrosine-protein phosphatase non-receptor type 11 (Homo sapiens, UniProt Q06124); assay: Inhibition of SHP2 overexpressed in human KG1 cells; assay type: cell-based, KG-1
# T2 sequence (Q06124 whole entry): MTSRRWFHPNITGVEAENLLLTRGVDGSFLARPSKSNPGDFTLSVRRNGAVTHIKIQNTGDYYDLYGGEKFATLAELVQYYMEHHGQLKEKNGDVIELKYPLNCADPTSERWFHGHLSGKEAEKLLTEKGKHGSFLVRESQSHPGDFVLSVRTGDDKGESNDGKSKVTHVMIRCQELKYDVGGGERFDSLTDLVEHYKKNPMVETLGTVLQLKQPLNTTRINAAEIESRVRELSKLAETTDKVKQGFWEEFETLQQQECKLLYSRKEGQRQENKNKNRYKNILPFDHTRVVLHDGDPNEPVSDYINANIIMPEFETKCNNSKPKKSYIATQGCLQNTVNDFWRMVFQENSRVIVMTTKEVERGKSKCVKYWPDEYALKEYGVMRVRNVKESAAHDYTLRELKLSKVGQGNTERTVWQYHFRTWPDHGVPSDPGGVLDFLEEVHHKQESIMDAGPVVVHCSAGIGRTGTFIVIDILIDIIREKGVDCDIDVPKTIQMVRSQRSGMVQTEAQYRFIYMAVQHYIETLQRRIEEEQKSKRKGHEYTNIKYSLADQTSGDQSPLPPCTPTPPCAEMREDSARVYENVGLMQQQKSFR
# Method in brief: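 Shp-2 PTP activity was measured as hydrolysis of the fluorogenic substrate 6,8-difluoro-4-methylumbelliferyl phosphate in the presence of analogue in Me2SO or Me2SO alone (final concentration 5%).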
# [4] = tested on: DU-145; assay: Antiproliferative activity against human DU145 cells at 10 uM after 72 hrs by MTT assay; assay type: functional; conditions: DU-145, 72 h
# Method in brief: (§2)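 Cells attached for 24 h, then exposed 72 h to analogue in Me2SO or Me2SO alone (final Me2SO 0.1%), with media and compound renewed after 48 h. Viable cells were measured by MTS tetrazolium reduction in three replicates. Top concentration tested per compound was 2.5, 5, 10, 20 or 100 μM.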
# [5] = Antiproliferative activity against human H292 cells at 10 uM after 72 hrs by MTT assay; assay type: functional; conditions: NCI-H292, 72 h; method in brief: as §2
# [6] = Antiproliferative activity against human KG1 AML cells at 5 uM after 48 hrs by MTT assay; assay type: functional; conditions: in the assay text read “by hemocytometer cell counting” for “by MTT assay”
# Method in brief: (§3)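 KG-1 cells in 5% FBS medium attached overnight, then treated 48 h with analogue in Me2SO or Me2SO alone (final 0.1%). Cells were harvested and counted by hemocytometer in triplicate wells. Highest concentration evaluated was 5 μM.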
# [7] = tested on: DU-145; assay: Antiproliferative activity against human DU145 cells after 72 hrs by MTT assay; assay type: functional, cell-based; conditions: DU-145, 72 h; method in brief: as §2
# [8] = tested on: KG-1; assay: Induction of apoptosis in human KG1 cells at 1.0 uM […] by acridine orange staining; assay type: functional
# [9] = Antiproliferative activity against human KG1 AML cells after 48 hrs by MTT assay; assay type: functional, cell-based; conditions: in the assay text read “by hemocytometer cell counting” for “by MTT assay”; method in brief: as §3
# [10] = tested on: MDA-MB-231; assay: Antiproliferative activity against human MDA-MB-231 cells after 72 hrs by MTT assay; assay type: functional, cell-based; conditions: MDA-MB-231, 72 h; method in brief: as §2
# [11] = Antiproliferative activity against human H292 cells after 72 hrs by MTT assay; assay type: functional, cell-based; conditions: NCI-H292, 72 h; method in brief: as §2
# [12] = tested on: MDA-MB-231; assay: Antiproliferative activity against human MDA-MB-231 cells at 10 uM after 72 hrs by MTT assay; assay type: functional; conditions: MDA-MB-231, 72 h; method in brief: as §2
# [13] = tested on: KG-1; assay: Induction of apoptosis in human KG1 cells after 48 hrs by acridine orange staining; assay type: functional, cell-based; conditions: KG-1, 48 h
# [14] = tested on: MDA-MB-231; assay: Induction of apoptosis in human MDA-MB-231 cells at 2.0 uM after 96 hrs by acridine orange staining; assay type: functional
# Method in brief: (§4)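 KG-1, HL-60R (24 h) or MDA-MB-231 (96 h) cells in 5% FBS medium attached overnight, then were treated with analogue in Me2SO or vehicle (final 0.1% Me2SO). Apoptotic cells were scored by acridine orange staining on at least three replicates. Tested concentrations were 0.1–5.0 μM, plus 25 μM for KG-1.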
# [15] = tested on: MDA-MB-231; assay: Antiproliferative activity against human MDA-MB-231 cells at 2.5 uM after 72 hrs by MTT assay; assay type: functional; conditions: MDA-MB-231, 72 h; method in brief: as §2
# [16] = Induction of apoptosis in human HL60R cells at 1.0 uM after 24 hrs by acridine orange staining; assay type: functional; method in brief: as §4
# [17] = biological target: T3, Nuclear receptor subfamily 0 group B member 2 (Homo sapiens, UniProt Q15466); assay: Displacement of [5,5'-3H2]AHPN from human recombinant GST-SHP by liquid scintillation counting relative to 3-Cl-AHPC; method in brief: as §1
# T3 sequence (Q15466 whole entry): T1 sequence (whole entry)
# [18] = Antiproliferative activity against human H292 cells at 2.5 uM after 72 hrs by MTT assay; assay type: functional; conditions: NCI-H292, 72 h; method in brief: as §2
# [19] = tested on: DU-145; assay: Antiproliferative activity against human DU145 cells at 2.5 uM after 72 hrs by MTT assay; assay type: functional; conditions: DU-145, 72 h; method in brief: as §2
# [20] = tested on: MDA-MB-231; assay: Induction of apoptosis in human MDA-MB-231 cells at 1.0 uM after 96 hrs by acridine orange staining; assay type: functional; method in brief: as §4
# [21] = Induction of apoptosis in human HL60R cells at 0.1 uM after 24 hrs by acridine orange staining; assay type: functional; method in brief: as §4
# [22] = Growth inhibition of human HL60R cells at 1.0 uM after 24 hrs by hemocytometer; assay type: functional; conditions: read-out: GI
# Method in brief: (§5)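 HL-60R cells in medium with 5% FBS attached overnight, then received analogue in Me2SO or vehicle (final Me2SO 0.1%) for 24 h. Cells were harvested and counted in triplicate wells with a hemocytometer.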
# [23] = Growth inhibition of HMVE cells at 0.5 uM after 72 hrs by alamar blue method; assay type: cell-based; conditions: human, HMVE cells; read-out: GI
# [24] = Growth inhibition of human HL60R cells at 0.1 uM after 24 hrs by hemocytometer; assay type: functional; conditions: read-out: GI; method in brief: as §5
# [25] = Growth inhibition of HMVE cells after 72 hrs by alamar blue method; assay type: cell-based; conditions: Homo sapiens
# [26] = tested on: MDA-MB-231; assay: Antiproliferative activity against human MDA-MB-231 cells at 5 uM after 72 hrs by MTT assay; assay type: functional; conditions: MDA-MB-231, 72 h; method in brief: as §2
# [27] = tested on: DU-145; assay: Antiproliferative activity against human DU145 cells at 5 uM after 72 hrs by MTT assay; assay type: functional; conditions: DU-145, 72 h; method in brief: as §2
# [28] = Antiproliferative activity against human H292 cells at 5 uM after 72 hrs by MTT assay; assay type: functional; conditions: NCI-H292, 72 h; method in brief: as §2
# [29] = tested on: KG-1; assay: Induction of apoptosis in human KG1 cells at 25 uM […] by acridine orange staining; assay type: functional
Activity [2],IC50 [3],IC50 [7],IC50 [10],IC50 [13],IC50 [17],SMILES,Activity [1],inhibition at 10 µM [4],inhibition at 10 µM [5],Activity [6],Activity [8],IC50 [9],IC50 [11],inhibition at 10 µM [12],Activity [14],Activity [16],Activity [20],Activity [21],other results
85%,3.91 µM,7.9 µM,9.8 µM,230 µM,–,O=C(O)/C=C/c1ccc(-c2ccc(O)c(C34CC5CC(CC3C5)C4)c2)c(Cl)c1,16%,59%,69%,94%,2%,920 nM,6.8 µM,51%,–,–,–,–,–
–,19.9 µM,> 10 µM,> 10 µM,–,–,Cc1cccc(C)c1-c1cc(-c2ccc(/C=C/C(=O)O)cc2Cl)ccc1O,0%,4%,0%,0%,0%,> 5000 nM,> 10 µM,0%,–,–,–,–,–
–,2.1 µM,0.48 µM,0.95 µM,4.2 µM,2.5 µM,O=C(O)/C=C/c1ccc(-c2ccc(O)c(C34CC5CC(CC(C5)C3)C4)c2)c(Cl)c1,55%,–,–,67%,30%,1400 nM,0.4 µM,–,43%,94%,31%,51%,inhibition at 2.5 µM [15]: 63%; inhibition at 2.5 µM [18]: 92%; inhibition at 2.5 µM [19]: 85%
–,–,–,–,–,–,O=C(O)c1ccc2cc(-c3cccc(C45CC6CC(CC(C6)C4)C5)c3)ccc2c1,–,–,–,–,–,–,–,–,7%,2%,2%,2%,"inhibition of growth at 1 µM [22]: 8%; inhibition at 72 h, 0.5 µM [23]: 36%; inhibition of growth at 0.1 µM [24]: 4%; IC50 [25]: > 500 nM"
90%,5.37 µM,> 5 µM,> 5 µM,–,8 µM,CCC(CC)(CC)c1cc(-c2ccc(/C=C/C(=O)O)cc2Cl)ccc1O,4%,–,–,0%,3%,> 5000 nM,> 5 µM,–,–,–,–,–,inhibition at 5 µM [26]: 2%; inhibition at 5 µM [27]: 2%; inhibition at 5 µM [28]: 5%; Activity [29]: 14%

# — ChEMBL document CHEMBL1140080, “Adamantyl-substituted retinoid-derived molecules that interact with the orphan nuclear receptor small heterodimer partner: effects of replacing the 1-adamantyl or hydroxyl group on inhibition of cancer cell growth, induction of cancer cell apoptosis, and inhibition of SRC homology 2 …” (J Med Chem, 2008)
